NPY Y2 blocker: NPY-Y2 (human) receptor antagonism | P49146 | inhibition, % at 2.7 µM | NPY-Y2 expressing cells, antagonist mode | AID 793 | 0.99% of 140,000 active; in the data active = inhibition above about 17%
Target sequence (P49146 whole entry, looked up): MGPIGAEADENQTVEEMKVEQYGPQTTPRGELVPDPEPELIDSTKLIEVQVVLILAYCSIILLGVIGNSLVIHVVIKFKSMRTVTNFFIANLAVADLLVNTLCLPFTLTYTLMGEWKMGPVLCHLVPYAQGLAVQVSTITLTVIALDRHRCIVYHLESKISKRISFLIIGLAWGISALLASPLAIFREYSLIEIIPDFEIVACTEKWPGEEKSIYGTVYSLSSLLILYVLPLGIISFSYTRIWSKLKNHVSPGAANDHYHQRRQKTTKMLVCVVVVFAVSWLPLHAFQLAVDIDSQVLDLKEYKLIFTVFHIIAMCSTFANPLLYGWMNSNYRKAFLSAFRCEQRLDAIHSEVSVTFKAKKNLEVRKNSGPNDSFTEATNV
WT yeast gro inh: growth inhibition of WT yeast, mitochondrial fusion screen. 2.1% of 190,000 active. mitochondrial fusion phenotypic screen, WT strain. inhibition, % at 10 µM; in the data active = inhibition above about 58%; tested in S. cerevisiae
RAM inhibit: inhibitors of the yeast RAM network | 1.8% of 190,000 active | inhibition, % at 50 µM | S. cerevisiae dse1pr::URA3 reporter, 5-FOA growth OD615, 2 d; analog-sensitive cbk1-as2 kinase mutant strain;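 active = inhibition above a set limit, 3 SD over mean compound inhibition, cut at about 8.4% in these data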;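 note: inhibition rescues growth on 5-FOA so higher OD means more RAM inhibition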
NPY-Y2 PAM-ag: potentiators or agonists of human neuropeptide Y receptor Y2; cells expressing NPY-Y2, potentiator/agonist read-out; activation, % at 3.6 µM; 0.45% of 220,000 active; in the data active = activation above about 27%;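 note: cells stimulated with NPY near EC25 plus isoproterenol at EC100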
NPY Y1 blocker: blocks the human neuropeptide Y Y1 receptor. HEK293-CNG Y1 cells, membrane potential fluorescence; NPY at EC95, then isoproterenol. inhibition, % at 3.6 µM. 1% of 200,000 active;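 active = inhibition above the campaign mean inhibition of all tested compounds plus 3 SD, cut at about 20% in these data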
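material = HEK293 cells with Y1 receptor plus CNG channel | also added = NPY 25 nM then isoproterenol 1 µM plus Ro 20-1724 25 µM | schedule = dye 3 h, compound 60 min room temperature, stimulation 45 min | measured by = membrane potential fluorescence | benchmarks = high control isoproterenol alone, low control NPY with isoproterenol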
NPY-Y1 PAM-ag: potentiates or activates human NPY-Y1 receptor. P25929. NPY-Y1 expressing cells, potentiator/agonist activation. activation, % at 3.6 µM. 0.37% of 220,000 active. AID 1304; in the data active = activation above about 33%, passing the limit was not always enough;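 note: cells stimulated with NPY at EC10 then isoproterenol at EC100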
Each line names hits and unclear results; the compound was inactive in the other large screens. Only some compounds are listed: those with a hit (about 4.9% of all), similar ones and a draw of the others.

Cc1ccc(Nc2nnc(SCc3cc(=O)n4cc(C)ccc4n3)s2)cc1	RAM inhibit 10.8
CC(C)C[C@H](NC(=O)N1CCCCCC1)C(=O)O	none (no result: NPY Y2 blocker, WT yeast gro inh, RAM inhibit, NPY Y1 blocker)
CC(=O)OCCCNc1cc(Sc2ccc(C)cc2)c2nonc2c1[N+](=O)[O-]	none
N=c1n(Cc2ccccc2)c2ccccc2n1CC(O)COc1ccccc1 (configuration not stated)	NPY Y2 blocker 43.5, NPY Y1 blocker 41.1
CCCCOc1ccc(S(=O)(=O)NNC(=O)c2cc3ccccc3o2)cc1	RAM inhibit 10.2
COc1ccc(N2CCN(C(=O)c3ccc(Br)cc3)CC2)c([N+](=O)[O-])c1	WT yeast gro inh 69 (no result: NPY Y2 blocker)
O=[N+]([O-])c1ccccc1S(=O)(=O)NCCC1=CCCCC1	WT yeast gro inh 71.0
Cc1cccc(/C=N/Nc2ccc3ccccc3n2)c1	WT yeast gro inh 64 (no result: NPY Y2 blocker)
O=C(CSc1nnc(CN2CCOCC2)n1-c1ccc(Cl)cc1)N1CCc2ccccc21	none (no result: WT yeast gro inh, RAM inhibit)
COC(=O)NNC(=O)COc1cc(C)c(Br)cc1C(C)C	none
Cc1cccc(C)c1NC(=S)NC1CCCCC1	WT yeast gro inh 70.2
COc1ccc(OC)c(NC(=S)N2CCN(Cc3ccccc3)CC2)c1	none (no result: NPY Y2 blocker)
CCC(C)(C)n1nnnc1C(c1ccc(C)cc1)N1CCC(C)CC1 (configuration not stated)	NPY Y2 blocker 20, NPY Y1 blocker 39
Cc1nn(C)c(C)c1NC(=O)c1ccc(Cl)cc1	none
Cc1cccc(NC(=O)CCN2C(=O)C3C4CCC(C4)C3C2=O)c1C (configuration not stated)	none
CC(NC(=O)CSc1n[nH]c(=O)[nH]c1=O)C1CC2CCC1C2 (configuration not stated)	none (no result: NPY Y2 blocker, WT yeast gro inh, RAM inhibit, NPY Y1 blocker)
CN1CCN(S(=O)(=O)c2cc([N+](=O)[O-])ccc2N/N=C/c2ccc(Cl)cc2)CC1	none
CCOC(=O)C1CCN(C(=S)Nc2ccc(S(N)(=O)=O)cc2)CC1	none
CC(c1ccccc1)N(CC(=O)NC1CCCCC1)S(=O)(=O)c1cccc(C(F)(F)F)c1 (configuration not stated)	WT yeast gro inh 69
Cc1ccc(C(=O)c2cc(C)sc2NC(=O)CN2CCN(C(=O)c3ccco3)CC2)cc1	WT yeast gro inh 78.7
O=C(NC(=S)N1CCN(c2ccc(O)cc2)CC1)c1cccs1	none (no result: NPY Y2 blocker, WT yeast gro inh, RAM inhibit, NPY Y1 blocker)
Oc1ccc(/C=N/Nc2cc(N3CCOCC3)nc(N3CCOCC3)n2)cc1	none (no result: WT yeast gro inh, RAM inhibit)
Cc1cc[n+](Cc2ccc([N+](=O)[O-])cc2)cc1	none (no result: NPY Y2 blocker)
COc1ccc(N2CCN(c3oc(COc4ccccc4Cl)nc3C#N)CC2)cc1	NPY Y2 blocker 25, NPY Y1 blocker 42
CCOc1ncnc2c1oc1nc(CC(C)C)c3c(c12)CC(C)(C)OC3	RAM inhibit 10.0
COc1ccc(/C=C/c2nc3ccccc3n2Cc2ccccc2OC)cc1	WT yeast gro inh 75
Cc1cc(NC(=O)CCC(=O)N(Cc2ccco2)C2(C(=O)NC3CCCCC3)CCN(C)CC2)no1	none
O=C(CCC1CCCN(C(=O)c2ccco2)C1)NCc1ccccc1F (configuration not stated)	none (no result: NPY Y2 blocker)
CCOc1ccccc1OCc1nn2c(COc3ccccc3)nnc2s1	none
COc1ccc(CN(C(=O)c2nsc(Cl)c2Cl)C(C(=O)NC2CCCC2)c2ccc(OC)cc2)cc1 (configuration not stated)	NPY Y2 blocker 23, NPY Y1 blocker 33
CCNc1nc(CN2CCCCC2)nc2scc(-c3ccccc3)c12	none
CC(=O)Oc1ccc(-c2cccc(C(=O)Oc3ccccc3)c2)cc1	WT yeast gro inh 74
O=C1CCCc2c1[nH]c1ccc(CN3CCCCC3)cc21	none
CCOc1cc(Br)c(CC(=O)O)cc1OCC	none (no result: NPY Y2 blocker, WT yeast gro inh, RAM inhibit, NPY Y1 blocker)
CC12CCC(c3c(C(=O)Nc4nccs4)nn(-c4ccccc4)c31)C2(C)C (configuration not stated)	WT yeast gro inh 76
CN(C)CC(C(=O)c1ccccc1)c1ccccc1 (configuration not stated)	WT yeast gro inh 77
CCN(CC)CCNC(=O)c1cc2c(-c3ccc(Cl)cc3)nn(C)c2s1	none
N=c1c2c(-c3ccccc3)c(-c3ccccc3)oc2ncn1CCCN1CCOCC1	NPY Y2 blocker 27, NPY Y1 blocker 21
Cc1sc2nc(C3CC3)nc(NCCNS(=O)(=O)c3ccccc3)c2c1C	none
